As a reminder, the IC50 is the concentration needed to halve the response being measured. In general, MIC refers to the least concentration at which growth counts as inhibited. Lower therefore signals a more susceptible organism. Broadly, the residual activity is what remains of the control signal, in per cent.

Test system in the first test: not listed separately
Nature of the test: Inhibition of Escherichia coli MurD ligase assessed as residual activity by colorimetry.
Details: not given
In short, it runs like this:
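Malachite green orthophosphate detection with purified E. coli MurD. Substrates 80 μM UDP-MurNAc-L-Ala, 100 μM D-Glu, 400 μM ATP; 5% DMSO final. Incubated 37 C for 15 min, A650 read. IC50 from seven concentrations run in triplicate.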
With `O=C(O)CC[C@H](NC(=O)c1ccc(CNc2cccc(/C=C3\SC(=S)NC3=O)c2)cc1)C(=O)O`, the IC50 is 206 µM.

As for `O=C(O)CC[C@@H](NC(=O)c1ccc(CNc2cccc(/C=C3\SC(=S)NC3=O)c2)cc1)C(=O)O`, the IC50 was determined as 174 µM.

On to `O=C(O)CC[C@@H](NC(=O)c1cccc(CNc2ccc(/C=C3\SC(=S)NC3=O)cc2)c1)C(=O)O`, for which the IC50 turned out to be 45 µM.

Test system in a further test: not listed separately
Nature of the test: Inhibition of Escherichia coli MurD ligase assessed as conversion of D-[14C]Glu to UDP-MurNac-L-Ala by radioactivity assay.
Details: not given
In short, it runs like this: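 Incubated 37 C for 30 min, stopped with acetic acid. Substrate and product separated by TLC and quantified by radioactivity scanning. IC50 from residual activities at seven concentrations.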
With `O=C(O)CC[C@@H](NC(=O)c1cccc(CNc2ccc(/C=C3\SC(=O)NC3=O)cc2)c1)C(=O)O`, the IC50 was found to be 35 µM.

For the compound `O=C(O)CC[C@@H](NC(=O)c1cccc(CNc2ccc(/C=C3\SC(=S)NC3=O)cc2)c1)C(=O)O`, the IC50 is 49 µM.

A further test deals with Staphylococcus aureus. Kind of test: Antimicrobial activity against Staphylococcus aureus ATCC 29213 by microdilution method. The conditions noted are these: in the assay text read “macrodilution” for “microdilution”. Format: functional. In short, it runs like this: (§1)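 Broth macrodilution in cation-adjusted Mueller–Hinton broth. Stock 2 mg/mL in DMSO, serially diluted to final 0.016–128 μg/mL. Inoculum from four colonies of a fresh overnight culture, adjusted to 0.5 McFarland and diluted to approximately 10^5 CFU/mL, then mixed 1:1 with drug. Incubated 35 C for 18–24 h. MIC is the lowest concentration giving complete inhibition of visible growth. QC with S. aureus ATCC 29213 and gentamicin.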
In general terms: Dilution methods test growth across graded concentrations, often in twofold steps.
As to `O=C(O)CC[C@@H](NC(=O)c1ccc(CNc2cccc(/C=C3\SC(=S)NC3=O)c2)cc1)C(=O)O`, the MIC is greater than 128 µg/mL.

Compound `O=C(O)CC[C@@H](NC(=O)c1cccc(CNc2ccc(/C=C3\SC(=S)NC3=O)cc2)c1)C(=O)O` showed an MIC greater than 128 µg/mL.

The next test concerns Escherichia coli. Nature of the test: Antimicrobial activity against Escherichia coli ATCC 25922 by microdilution method. It counts as functional. The conditions noted are these: in the assay text read “macrodilution” for “microdilution”. In short, it runs like this: as §1
`O=C(O)CC[C@@H](NC(=O)c1ccc(CNc2cccc(/C=C3\SC(=S)NC3=O)c2)cc1)C(=O)O` gave an MIC greater than 128 µg/mL.

As to `O=C(O)CC[C@@H](NC(=O)c1cccc(CNc2ccc(/C=C3\SC(=S)NC3=O)cc2)c1)C(=O)O`, the MIC was greater than 128 µg/mL.

Another test concerns Pseudomonas aeruginosa. Nature of the test: Antimicrobial activity against Pseudomonas aeruginosa ATCC 27853 by microdilution method. Format: functional. The conditions noted are these: in the assay text read “macrodilution” for “microdilution”. In short, it runs like this: as §1
In the case of `O=C(O)CC[C@@H](NC(=O)c1ccc(CNc2cccc(/C=C3\SC(=S)NC3=O)c2)cc1)C(=O)O`, the MIC is greater than 128 µg/mL.

In the case of `O=C(O)CC[C@@H](NC(=O)c1cccc(CNc2ccc(/C=C3\SC(=S)NC3=O)cc2)c1)C(=O)O`, the MIC is greater than 128 µg/mL.

The subject of another test is Enterococcus faecalis. Nature of the test: Antimicrobial activity against Enterococcus faecalis ATCC 29212 by macrodilution method.
Details: not given
`O=C(O)CC[C@@H](NC(=O)c1ccc(CNc2cccc(/C=C3\SC(=S)NC3=O)c2)cc1)C(=O)O` had an MIC greater than 128 µg/mL.

Compound `O=C(O)CC[C@@H](NC(=O)c1cccc(CNc2ccc(/C=C3\SC(=S)NC3=O)cc2)c1)C(=O)O` had an MIC greater than 128 µg/mL.

A further test concerns Escherichia coli. Nature of the test: Inhibition of Escherichia coli MurD ligase assessed as residual activity at 250 uM by colorimetry; values are per cent of control.
Details: not given
Consider `O=C(O)CC[C@H](NC(=O)c1ccc(CNc2ccc(/C=C3\SC(=O)NC3=O)cc2)cc1)C(=O)O`, for which the residual activity was 88%.

For `O=C(O)CC[C@H](NC(=O)c1ccc(CNc2cccc(/C=C3\SC(=O)NC3=O)c2)cc1)C(=O)O`, the residual activity stood at 87%.

Regarding `O=C(O)CC[C@@H](NC(=O)c1ccc(CNc2cccc(/C=C3\SC(=O)NC3=O)c2)cc1)C(=O)O`, the residual activity came out at 85%.

Take `O=C(O)CC[C@H](NC(=O)c1ccc(CNc2ccc(/C=C3\SC(=S)NC3=O)cc2)cc1)C(=O)O`: the residual activity is 68%.

On to `O=C(O)CC[C@@H](NC(=O)c1cccc(CNc2cccc(/C=C3\SC(=S)NC3=O)c2)c1)C(=O)O`, for which the residual activity worked out at 39%.

On to `O=C(O)CC[C@@H](NC(=O)c1cccc(CNc2cccc(/C=C3\SC(=O)NC3=O)c2)c1)C(=O)O`, for which the residual activity was determined as 87%.

Turning to `O=C(O)CC[C@@H](NC(=O)c1ccc(CNc2ccc(/C=C3\SC(=O)NC3=O)cc2)cc1)C(=O)O`, the residual activity was 70%.

Consider `O=C(O)CC[C@@H](NC(=O)c1ccc(CNc2ccc(/C=C3\SC(=S)NC3=O)cc2)cc1)C(=O)O`, for which the residual activity stood at 74%.
